Experimental data published in paper PMC4081462 (Molecular diversity, 2014).
Structures can show the parent of a compound that is named as a salt.

How the values were obtained:
bovine brain tubulin = experiment: Inhibition of tubulin assembly; assay type: biochemical; settings: for IC50: read-out: Inhibition of tubulin assembly IC50 ± SD, 10 µM bovine brain tubulin, 0.4 mM GTP, 30 °C, 20 min
Procedure, shortened: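 10 µM bovine brain tubulin in glutamate buffer was preincubated with varying test compound concentrations at 30 °C, then chilled to 0 °C. 0.4 mM GTP was added and the mixture rewarmed to 30 °C in a recording spectrophotometer. Assembly was followed as turbidity at 350 nm. IC50 is the concentration cutting assembly extent by 50% after 20 min.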

tubulin [1] = experiment: Inhibition of [3H]dolastatin 10 binding to tubulin; parameters: species or system bovine; settings: for Inhibition of binding of [3H]dolastatin 10, % inhibition ± SD: 10 µM tubulin, 10 µM radiolabeled ligand
Procedure, shortened: (§1)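 Radioligand binding in 0.1 M MES (pH 6.9) with 0.5 mM MgCl2, 10 µM tubulin (1.0 mg/mL), 10 µM radiolabeled ligand and inhibitors at different concentrations. Ligands were mixed before tubulin was added, then incubated 15 min at around 20 °C. Duplicate aliquots were run through Sephadex G-50 superfine syringe columns equilibrated in 0.1 M MES-0.5 mM MgCl2 (pH 6.9). At least two experiments per condition.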

tubulin [2] = experiment: Inhibition of [3H]vinblastine binding to tubulin; parameters: species or system bovine; settings: for Inhibition of binding of [3H]vinblastine, % inhibition ± SD: 10 µM tubulin, 10 µM radiolabeled ligand
Procedure, shortened: as §1

tubulin [3] = experiment: Inhibition of [3H]halichondrin B binding to tubulin; parameters: species or system bovine; settings: for Inhibition of binding of [3H]halichondrin B, % inhibition ± SD: 10 µM tubulin, 10 µM radiolabeled ligand
Procedure, shortened: as §1

HT29 = experiment: Antiproliferative assay; assay type: cell-based; settings: Homo sapiens, HT-29, 72 h, read-out: In vitro cytotoxic activity IC50, HT29
[4] = system: HeLa, HT29, SEM, and Jurkat tumor cells; experiment: Cytotoxicity on tumor cell panel; assay type: cell-based, human
Procedure, shortened: (§2)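 Cells from ATCC. Jurkat and SEM were grown in RPMI-1640, and HeLa and HT-29 in DMEM, each with 115 units/mL penicillin G, 115 µg/mL streptomycin and 10% FBS. 8 × 10³ cells/well were seeded 18 h ahead (37 °C, 5% CO2). The medium was then replaced with test compound at several concentrations (10 mM DMSO stock) for 72 h at 37 °C. MTT read-out was at 560 nm; IC50 is 50% proliferation inhibition.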

SEM cells = experiment: Antiproliferative assay; assay type: cell-based; settings: Homo sapiens, B-cell, 72 h, read-out: In vitro cytotoxic activity IC50, SEM
Procedure, shortened: as §2

HeLa = experiment: Antiproliferative assay; assay type: cell-based; settings: Homo sapiens, 72 h, read-out: In vitro cytotoxic activity IC50, HeLa
Jurkat = experiment: Antiproliferative assay; assay type: cell-based; settings: Homo sapiens, 72 h, read-out: In vitro cytotoxic activity IC50, Jurkat
Procedure, shortened: as §2

## CN[C@H](C(=O)N[C@H](C(=O)N(C)[C@H](/C=C(\C)C(=O)O)C(C)C)C(C)(C)C)C(C)(C)c1cn(C)c2ccccc12 [Compound 1, hemiasterlin]
Bovine brain tubulin
  Inhibition of tubulin assembly (in words): active
  IC50: 1300 ± 50 nM
Tubulin [1]
  Inhibition of the binding of [3H]dolastatin 10 (in words): active
Tubulin [1]; inhibitor 5 µM
  Inhibition of binding of [3H]dolastatin 10, % inhibition ± SD: 19 ± 7%
Tubulin [1]; inhibitor 20 µM
  Inhibition of binding of [3H]dolastatin 10, % inhibition ± SD: 89 ± 1%
Tubulin [2]
  Inhibition of the binding of [3H]vinblastine (in words): active
Tubulin [2]; inhibitor 5 µM
  Inhibition of binding of [3H]vinblastine, % inhibition ± SD: 14 ± 4%
Tubulin [2]; inhibitor 20 µM
  Inhibition of binding of [3H]vinblastine, % inhibition ± SD: 66 ± 4%
Tubulin [3]
  Inhibition of the binding of [3H]halichondrin B (in words): active
Tubulin [3]; inhibitor 5 µM
  Inhibition of binding of [3H]halichondrin B, % inhibition ± SD: 38 ± 4%
Tubulin [3]; inhibitor 20 µM
  Inhibition of binding of [3H]halichondrin B, % inhibition ± SD: 92 ± 2%

## CN[C@H](C(=O)N[C@H](C(=O)N(C)[C@H](/C=C(\C)C(=O)O)C(C)C)C(C)(C)C)C(C)(C)c1ccccc1 [Compound 2, taltobulin]
HT29
  IC50: 0.3 ± 0.1 nM
Bovine brain tubulin
  Inhibition of tubulin assembly (in words): active
  IC50: 1200 ± 10 nM
Tubulin [1]
  Inhibition of the binding of [3H]dolastatin 10 (in words): active
Tubulin [1]; inhibitor 5 µM
  Inhibition of binding of [3H]dolastatin 10, % inhibition ± SD: 0 ± 0%
Tubulin [1]; inhibitor 20 µM
  Inhibition of binding of [3H]dolastatin 10, % inhibition ± SD: 30 ± 1%
[4]
  Cytotoxic activity (in words): nanomolar IC50 values
SEM cells
  IC50: 0.1 ± 0.05 nM
HeLa
  IC50: 0.2 ± 0.1 nM
Jurkat
  IC50: 0.2 ± 0.5 nM
Tubulin [2]
  Inhibition of the binding of [3H]vinblastine (in words): active
Tubulin [2]; inhibitor 5 µM
  Inhibition of binding of [3H]vinblastine, % inhibition ± SD: 29 ± 9%
Tubulin [2]; inhibitor 20 µM
  Inhibition of binding of [3H]vinblastine, % inhibition ± SD: 60 ± 2%
Tubulin [3]
  Inhibition of the binding of [3H]halichondrin B (in words): active
Tubulin [3]; inhibitor 5 µM
  Inhibition of binding of [3H]halichondrin B, % inhibition ± SD: 38 ± 6%
Tubulin [3]; inhibitor 20 µM
  Inhibition of binding of [3H]halichondrin B, % inhibition ± SD: 63 ± 1%

## CN[C@H](C(=O)N[C@H](C(=O)N(C)c1cccc(C(=O)O)c1)C(C)C)C(C)(C)c1ccccc1.O=C(O)C(F)(F)F [Compound 3, 3-((S)-N,3 Dimethyl-2-((S)-3-methyl-2-(methylamino)-3-phenylbutanamido)butanamido) benzoic acid trifluoroacetate]
HT29
  IC50: 1900 ± 500 nM
Bovine brain tubulin
  IC50: > 20000 nM
Tubulin [1]; inhibitor 20 µM
  Inhibition of binding of [3H]dolastatin 10, % inhibition ± SD: 7 ± 3%
SEM cells
  IC50: > 10000 nM
HeLa
  IC50: 4700 ± 500 nM
Jurkat
  IC50: 150 ± 20 nM
Tubulin [2]; inhibitor 20 µM
  Inhibition of binding of [3H]vinblastine, % inhibition ± SD: 2 ± 1%
Tubulin [3]; inhibitor 20 µM
  Inhibition of binding of [3H]halichondrin B, % inhibition ± SD: 0 ± 0%

## CN[C@H](C(=O)N[C@H](C(=O)N(C)c1cc(C(=O)O)ccc1C)C(C)C)C(C)(C)c1ccccc1.O=C(O)C(F)(F)F [Compound 4, 3-((S)-N,3-Dimethyl-2-((S)-3-methyl-2-(methylamino)-3-phenylbutanamido)butanamido)-4-methylbenzoic acid trifluoroacetate]
HT29
  IC50: 2700 ± 200 nM
Bovine brain tubulin
  IC50: > 20000 nM
Tubulin [1]; inhibitor 20 µM
  Inhibition of binding of [3H]dolastatin 10, % inhibition ± SD: 0 ± 0%
SEM cells
  IC50: > 10000 nM
HeLa
  IC50: 5300 ± 600 nM
Jurkat
  IC50: 290 ± 50 nM
Tubulin [2]; inhibitor 20 µM
  Inhibition of binding of [3H]vinblastine, % inhibition ± SD: 9 ± 1%
Tubulin [3]; inhibitor 20 µM
  Inhibition of binding of [3H]halichondrin B, % inhibition ± SD: 3 ± 1%

## CN[C@H](C(=O)N[C@H](C(=O)N(C)c1cc(C(=O)O)ccc1OC)C(C)C)C(C)(C)c1ccccc1.O=C(O)C(F)(F)F [Compound 5, 3-((S)-N,3-Dimethyl-2-((S)-3-methyl-2-(methylamino)-3-phenylbutanamido)butanamido)-4-methoxybenzoic acid trifluoroacetate]
HT29
  IC50: > 10000 nM
Bovine brain tubulin
  IC50: > 20000 nM
Tubulin [1]; inhibitor 20 µM
  Inhibition of binding of [3H]dolastatin 10, % inhibition ± SD: 8 ± 2%
SEM cells
  IC50: > 10000 nM
HeLa
  IC50: > 10000 nM
Jurkat
  IC50: > 10000 nM
Tubulin [2]; inhibitor 20 µM
  Inhibition of binding of [3H]vinblastine, % inhibition ± SD: 0 ± 0%
Tubulin [3]; inhibitor 20 µM
  Inhibition of binding of [3H]halichondrin B, % inhibition ± SD: 0 ± 0%

## CN[C@H](C(=O)N[C@H](C(=O)N(C)[C@H](c1nc(C(=O)O)co1)C(C)C)C(C)C)C(C)(C)c1ccccc1 [Compound 8, 2-((S)-1-((S)-N,3-Dimethyl-2-((S)-3-methyl-2-(methylamino)-3-phenylbutanamido)butanamido)-2-methylpropyl)oxazole-4-carboxylic acid trifluoroacetate]
HT29
  IC50: > 10000 nM
SEM cells
  IC50: > 10000 nM
HeLa
  IC50: > 10000 nM
Jurkat
  IC50: > 10000 nM
